Reference: ChEMBL document CHEMBL1146966, “Beta'-hydroxy-alpha,beta-unsaturated ketones: a new pharmacophore for the design of anticancer drugs” (2006)

Key:
Format in all cases: functional
A2780 = assay: Antiproliferative activity against A2780 cell line after 48 hrs by SRB assay; settings: Homo sapiens, A2780, 48 h
In short: (§1)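 Human solid tumor cells exposed 48 h to compound in duplicate at five tenfold dilutions, top final concentration 100 µM (DMSO stock at 400× that; controls got matching DMSO). Cells precipitated with ice-cold 50% TCA, fixed 60 min at 4 °C, stained by SRB, OD read at 490 nm. Percentage growth from OD at start versus end of exposure, corrected for medium-only background. GI50 = concentration giving PG +50 (NCI protocol); means of two to four experiments.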

WiDr = assay: Antiproliferative activity against WiDr cell line after 48 hrs by SRB assay; settings: Homo sapiens; in short: as §1
SW1573 = assay: Antiproliferative activity against SW1573 cell line after 48 hrs by SRB assay; settings: Homo sapiens, SW1573, 48 h; in short: as §1

Structure (SMILES) | GI50 (A2780) | GI50 (WiDr) | GI50 (SW1573)
CC(=O)/C=C/C1CCCCC1 | 21 µM | 23 µM | 30 µM
CC(C)C/C=C/C(=O)c1ccccc1 | 20 µM | 22 µM | 31 µM
CC(C)CC(O)CC(=O)/C=C\c1ccccc1 (stereo not drawn) | 2.6 µM | 16 µM | 13 µM
CC(C)C/C=C(/C(=O)c1ccccc1)c1ccccc1 | 21 µM | 21 µM | 33 µM
Cc1ccc(/C=C\C(=O)CC(O)CC(C)C)cc1 (stereo not drawn) | 3.9 µM | 15 µM | 12 µM
O=C(/C=C/c1ccccc1)CC(O)c1ccccc1 (stereo not drawn) | 3.3 µM | 14 µM | 4.3 µM
CCCCCC/C=C/C(C)=O | 91 µM | 56 µM | 79 µM
CC(C)CC(O)C(C)C(=O)/C=C\c1ccc(Br)cc1 (stereo not drawn) | 5.5 µM | 12 µM | 11 µM
CC(C)(C)/C=C/C(=O)CC(O)C(C)(C)C (stereo not drawn) | 9.9 µM | 59 µM | 26 µM
CC(C)C/C=C(\CO)C(=O)c1ccccc1 | 18 µM | 19 µM | 24 µM
O=C(/C=C/C1CCCCC1)CC(O)C1CCCCC1 (stereo not drawn) | 1.8 µM | 2.9 µM | 3.1 µM
O=C(/C=C/CCCCCCCCCCBr)CC(O)CCCCCCCCCCBr (stereo not drawn) | 16 µM | 32 µM | 30 µM
CC(C)C/C=C/C(=O)CC(O)CC(C)C (stereo not drawn) | 17 µM | 21 µM | 27 µM
CCCCCC/C=C/C(=O)CC(O)CCCCCC (stereo not drawn) | 26 µM | 31 µM | 25 µM
C/C(=C\CC(C)C)C(=O)c1ccccc1 | > 100 µM | > 100 µM | > 100 µM
C/C(=C\C1CCCCC1)C(=O)c1ccccc1 | 28 µM | 41 µM | 36 µM
